HKDC1 inhibitor: blocks human hexokinase HKDC1 activity | Q2TB90 | recombinant HKDC1, G6PDH/diaphorase resazurin coupled fluorescence | inhibition, % at 20 µM | hit rate 0.16% among 340,000 | AID 493160;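 active = inhibition above about 35% when tested at 20 µM, limit read from the data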;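 note: plate controls were DMSO wells with enzyme for no effect and DMSO wells lacking enzyme for full effect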
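Assay system: in-house recombinant HK5 (HKDC1) enzyme. Input: HKDC1 at 5 µg/mL. Medium: Tris pH 8.0 buffer with MgCl2, Tween-20, BSA, BME. Dosing: single 20 µM dose. Schedule: 90 min reaction incubation at room temperature, dark. Signal: resazurin-to-resorufin fluorescence via G6PDH and diaphorase coupling, 525/613 nm. Controls: DMSO-enzyme wells negative, buffer-substituted wells positive.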
beta cell repl: MIN6 beta-cell proliferation induction; MIN6 cells proliferation, ATPlite luminescence, 48 h; cells starved in 0.2% serum; 100% = growth in 10% serum; proliferation, % at 10 µM; hit rate 0.29% among 330,000;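 active = compounds whose signal lies at least 3.5 SD above the mean of all wells on their plate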;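 note: 0% = DMSO-treated cells in low-serum medium and 100% = 10% serum control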
ATG4B inhibitor: blocks human ATG4B protease cleavage of LC3 substrate; hit rate 0.51% among 340,000; ATG4B cleavage of LC3-PLA2, NBD-HPC fluorescence, 1 h; Q9Y4P1; inhibition, % at 8.33 µM; AID 504462; in the data active = inhibition above about 40%
PvdQ acylase: blocks Pseudomonas aeruginosa PvdQ acylase activity; purified PvdQ acylase, fluorescence plate reader; AID 488965; hit rate 0.063% among 340,000; inhibition, % at 10 µM; in the data active = inhibition above about 30%, passing the limit was not always enough;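 note: 0% = vehicle neutral wells and 100% = reference inhibitor wells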
IMP-1 inh-1: blocks Pseudomonas aeruginosa IMP-1 metallo-beta-lactamase; inhibition, % at 5.6 µM; hit rate 0.45% among 290,000; purified IMP-1, nitrocefin hydrolysis, epi-absorbance fluorescence;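 active = inhibition above the mean plus 3 SD of all compounds in the same screening run, cut at about 4.5% in these data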;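 note: 0% = IMP-1 with DMSO and 100% = DMSO wells lacking enzyme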
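assay system = purified recombinant IMP-1 metallo-beta-lactamase enzyme | schedule = 15 min preincubation plus 25 min reaction at 25 °C | signal = Epi-absorbance fluorescence, 480 nm excitation, 530 nm emission | read-out basis = percent inhibition from optical density relative to buffer-blank wells | controls = IMP-1 with DMSO as 0%, enzyme-free DMSO as 100%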
VIM-2 inh: blocks Pseudomonas aeruginosa VIM-2 metallo-beta-lactamase | purified VIM-2, nitrocefin hydrolysis, epi-absorbance fluorescence | inhibition, % at 5.6 µM | hit rate 0.89% among 290,000;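 active = inhibition above the mean of all tested compounds plus 3 SD, cutoff set per screening run, cut at about 7.5% in these data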;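 note: red hydrolysis product quenches plate fluorescence so inhibitors raise well fluorescence; 0% = enzyme with DMSO and 100% = DMSO without enzyme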
IMP-1 inh-2: blocks IMP-1 metallo-beta-lactamase in VIM-2 selectivity screen | shares compounds with VIM-2 inh | purified IMP-1, nitrocefin hydrolysis, epi-absorbance fluorescence | inhibition, % at 5.6 µM | 1,300 tested, under 10 active; call rule not given here;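 note: 0% = enzyme with vehicle and 100% = vehicle without enzyme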
VIM-2 FRET ctr: inhibits VIM-2 in FRET assay to exclude epi-absorbance artifacts. shares compounds with VIM-2 inh. purified VIM-2, CCF2 FRET substrate hydrolysis. inhibition, % at 5.6 µM. hit rate 23% among 1,300;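 active = inhibition above the mean of all tested compounds plus 3 SD, cut at about 19% in these data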;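 note: 0% = VIM-2 plus DMSO and 100% = no enzyme wells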
TEM-1 inh: blocks E. coli TEM-1 beta-lactamase in VIM-2 selectivity screen | shares compounds with VIM-2 inh | Purified TEM-1, nitrocefin hydrolysis, epi-absorbance fluorescence | inhibition, % at 5.6 µM | hit rate 3% among 1,300;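 active = inhibition above that campaign's mean inhibition plus 3 SD, cut at about 0.46% in these data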;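 note: 0% = TEM-1 with DMSO and 100% = TEM-1 with 100 µM potassium clavulanate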
Target sequence (P62593 whole entry, looked up): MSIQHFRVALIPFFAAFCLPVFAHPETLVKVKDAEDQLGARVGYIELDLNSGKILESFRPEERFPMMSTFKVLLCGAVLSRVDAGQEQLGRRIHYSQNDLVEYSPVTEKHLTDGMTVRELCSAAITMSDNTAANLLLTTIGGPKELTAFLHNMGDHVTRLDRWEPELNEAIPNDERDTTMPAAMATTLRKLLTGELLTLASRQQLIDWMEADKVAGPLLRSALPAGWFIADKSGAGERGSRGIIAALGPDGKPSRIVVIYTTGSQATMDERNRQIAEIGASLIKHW
VIM-2 inh conf: confirmation of P. aeruginosa VIM-2 metallo-beta-lactamase inhibitors; shares compounds with VIM-2 inh; purified VIM-2, nitrocefin hydrolysis, epi-absorbance; inhibition, % at 5.6 µM; hit rate 96% among 1,300; AID 2187;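 active = inhibition of the VIM-2 beta-lactamase enzyme above about 11% from the earlier first-round screen, limit read from the data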;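 note: 0% = VIM-2 with DMSO and 100% = buffer wells without enzyme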
* marks the source's active call; other numbers are inactive results; nt = no result shown. Hits are enriched below; roughly 2% of the tested compounds scored in any of these assays.

SMILES	HKDC1 inhibitor	beta cell repl	ATG4B inhibitor	PvdQ acylase	IMP-1 inh-1	VIM-2 inh	IMP-1 inh-2	VIM-2 FRET ctr	TEM-1 inh	VIM-2 inh conf
Cc1c(Cc2ccccc2)c(=O)oc2cc(OCC(=O)N3CCC(C(N)=O)CC3)ccc12	5	3	2	-15	-1	2	nt	nt	nt	nt
CCN1CCN(CC(=O)n2c3c(c4ccccc42)CC(C)CC3)CC1 (stereo not drawn)	-7	-2	9	-8	0	19*	-1	28*	-3	29*
CCc1cc(=O)oc2c(C)c(OCC(=O)N3CCC[C@@H]3C(=O)O)ccc12	-4	4	5	2	-2	23*	-3	39*	-7	29*
CN1CCN(c2ccccc2NC(=O)c2sc3ccccc3c2Cl)CC1	-5	-7	-18	-4	-2	16*	-2	0	-7	39*
CCOc1ccc2nc(C)cc(Nc3ccc4c(c3)OCCO4)c2c1	-1	-4	-2	9	-3	18*	-3	-1	-5	31*
COc1cccc(NC(=O)c2cnc(SC)nc2)c1	2	-3	3	-12	1	1	nt	nt	nt	nt
CCOc1ccc(NC2=CC(=O)C(=O)c3ccccc32)cc1	22	nt	-6	-8	nt	nt	nt	nt	nt	nt
Clc1ccccc1-c1nn2c(-c3ccncc3)nnc2s1	-10	4	-9	-12	-3	22*	-4	0	-8	55*
CC(=O)N/N=C/c1cc(C(C)C)cc(/C=N/NC(C)=O)c1O	-21	-5	-13	-8	0	34*	-1	12	-2	47*
C=CCn1c(=N)c(C(=O)NCCCOC)cc2c(=O)n3cccc(C)c3nc21	-8	-1	-7	-45	0	25*	-4	-88	-8	29*
Cc1cc(=O)[nH]c(SCC(=O)N(CCC#N)c2ccccc2)c1C#N	-10	-2	5	-8	0	-2	nt	nt	nt	nt
Cc1cc(NS(=O)(=O)c2ccc(Nc3nc(-c4ccc(O)cc4)cs3)cc2)no1	-2	-6	-8	-12	-5	-6	nt	nt	nt	nt
Oc1ccc(C2=Nn3c(nnc3-c3ccco3)SC2)cc1O	2	3	1	-6	-2	16*	-4	-3	-9	28*
CCOc1ccc(C(=O)Nc2nnc(SCC(=O)NCC3CCCO3)s2)cc1OCC (stereo not drawn)	-2	-1	1	-7	-3	-1	nt	nt	nt	nt
CCCC(=O)Nc1nnc(SCC(=O)NCc2cccs2)s1	6	-2	-8	14	-5	20*	-2	44*	-3	33*
CC12CCC(C(=O)Nc3nc4ccc(Br)cc4s3)(OC1=O)C2(C)C (stereo not drawn)	0	-2	7	-1	-2	-2	nt	nt	nt	nt
c1ccc2[nH]c(NCCCN3CCOCC3)nc2c1	-8	-3	-6	-4	-4	-1	nt	nt	nt	nt
CN(C)CCCSc1nc(-c2ccccc2)nc2c1CCC2	14	-5	2	-23	1	35*	-2	3	-7	57*
CC(C)c1ccc(OCC(=O)NCc2ccccc2)cc1	-4	-1	1	13	-4	-2	nt	nt	nt	nt
CN(C)c1ccc(-c2nn3c(-c4ccccc4Cl)nnc3s2)cc1	3	-6	2	3	-2	-2	nt	nt	nt	nt
